Data reported in ChEMBL document CHEMBL1123795, “Inhibitors of dopamine beta-hydroxylase. 3. Some 1-(pyridylmethyl)imidazole-2-thiones” (J Med Chem, 1987).

Key:
Rattus norvegicus [1] = test: Antihypertensive activity was determined by decrease in blood pressure response in spontaneously hypertensive rat was determined after intraperitoneal administration at a dose of 50 mg/kg; assay type: functional
Outline: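 SHR received a single 50 mg/kg ip dose given as a solution in 20% DMF. Blood pressure was read 2 h after dosing, and the reduction (±SEM) was expressed relative to vehicle-dosed control animals.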

Rattus norvegicus [2] = test: Percent increase in DA/NE ratio was determined from assay of DA and NE in the mesenteric artery of spontaneously hypertensive rat after two doses for 50 mg/kg peroral administration; assay type: functional; conditions: route oral
Outline: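 SHR received two 50 mg/kg doses 18 h apart as suspensions in a 5% PEG 400, 1% methocel vehicle. DA and NE were then assayed in mesenteric artery. The percent change in DA/NE ratio (±SEM) was expressed relative to vehicle-dosed controls.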

[3] = biological target: T1, Dopamine beta-hydroxylase (Rattus norvegicus, UniProt Q05754); test: Inhibition of Dopamine beta hydroxylase in spontaneously hypertensive rats; Value ranges from 89-121
T1 sequence (Q05754 whole entry): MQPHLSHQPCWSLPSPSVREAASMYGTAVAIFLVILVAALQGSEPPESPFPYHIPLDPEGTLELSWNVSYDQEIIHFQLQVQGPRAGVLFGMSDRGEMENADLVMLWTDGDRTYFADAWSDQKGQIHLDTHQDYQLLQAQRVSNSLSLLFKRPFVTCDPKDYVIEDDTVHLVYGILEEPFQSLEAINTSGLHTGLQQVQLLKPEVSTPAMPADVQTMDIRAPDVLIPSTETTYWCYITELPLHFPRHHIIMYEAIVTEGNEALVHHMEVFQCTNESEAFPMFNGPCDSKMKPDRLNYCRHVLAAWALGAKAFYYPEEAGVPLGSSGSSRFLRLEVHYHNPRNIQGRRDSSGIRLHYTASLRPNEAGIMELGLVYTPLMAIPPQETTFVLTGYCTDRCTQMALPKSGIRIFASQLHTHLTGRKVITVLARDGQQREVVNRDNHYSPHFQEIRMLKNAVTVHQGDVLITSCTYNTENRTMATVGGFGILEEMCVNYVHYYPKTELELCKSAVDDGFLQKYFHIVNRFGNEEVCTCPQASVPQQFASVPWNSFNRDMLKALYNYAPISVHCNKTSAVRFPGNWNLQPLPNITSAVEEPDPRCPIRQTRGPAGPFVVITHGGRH

[4] = biological target: T1, Dopamine beta-hydroxylase
[5] = biological target: T1, Dopamine beta-hydroxylase; test: Inhibition of Dopamine beta hydroxylase in spontaneously hypertensive rats; Value ranges from 21-35
[6] = biological target: T1, Dopamine beta-hydroxylase; test: Inhibition of Dopamine beta hydroxylase in spontaneously hypertensive rats; Value ranges from 1.3-4.6
[7] = biological target: T2, Dopamine beta-hydroxylase (Rattus norvegicus) (UniProt Q05754); test: Inhibition of Dopamine beta hydroxylase in spontaneously hypertensive rats at a concentration of 10e-4
T2 sequence (whole entry): T1 sequence (Q05754 whole entry)
Outline: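 The DBH assay was run in vitro, with percent inhibition of product formation versus control measured at 10⁻⁴ M compound.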

[8] = biological target: T1, Dopamine beta-hydroxylase; test: Inhibition of Dopamine beta hydroxylase in spontaneously hypertensive rats; Value ranges from 0.4-1.1
[9] = biological target: T1, Dopamine beta-hydroxylase; test: Inhibition of Dopamine beta hydroxylase in spontaneously hypertensive rats; Value range from 8.9-13
[10] = biological target: T1, Dopamine beta-hydroxylase; test: Inhibition of Dopamine beta hydroxylase in spontaneously hypertensive rats; Value ranges from 76-220

| inhibition [7] [%] | SMILES | Decrease in blood pressure (Rattus norvegicus [1]) [mmHg] | Increase (Rattus norvegicus [2]) [%] | other results |
| --- | --- | --- | --- | --- |
|  | Sc1nccn1Cc1cccnc1 | 34 | 52 | IC50 [3]: 104 µM |
|  | Fc1cc(F)cc(Cn2cc[nH]c2=S)c1 | 50 | 407 | IC50 [4]: 1.2 µM |
|  | Oc1ccc(Cn2ccnc2S)nc1 | 22 |  | IC50 [5]: 27 µM |
|  | Oc1ccc(Cn2cc[nH]c2=S)cc1 | 22 | 95 | IC50 [6]: 2.6 µM |
| 17 | Sc1nccn1Cc1ccncc1 | 38 | 49 |  |
|  | CCCCc1ccc(C(=O)O)nc1 [FUSARIC ACID] | 54 | 80 | IC50 [8]: 0.7 µM |
|  | S=c1[nH]ccn1Cc1ccccc1 |  |  | IC50 [9]: 11 µM |
| 7 | Oc1ccc(Cn2ccnc2S)cn1 |  |  |  |
|  | Sc1nccn1Cc1ccccn1 | 35 | 141 | IC50 [10]: 131 µM |
| 17 | COc1ccc(Cn2ccnc2S)cn1 |  |  |  |
